Data on three molecules can be found in paper PMC8992017 (Journal of medicinal chemistry, 2019).

Data set [1] concerns NF-κB. In words: NF-κB activation in THP1-Blue NF-κB reporter cells. Type of data set: cell-based. The following applies: compound 1 + LPS, raw value used for normalization, mean ± SEM. Summed up:
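THP1-Blue NF-κB cells at 10^5/well in RPMI with 10% FBS, pen/strep and Normocin. Test compound (1 mM DMSO stock) was diluted into LPS medium, giving final 5 μM compound ([…]), with LPS co-added. After 20 h, supernatant SEAP was measured colorimetrically with QuantiBlue at 630 nm. Two-point normalized: reference sulfonamide + LPS = 200%, LPS alone = 100%; mean ± SEM.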

The subject of data set [2] is ISRE. In words: ISRE activity in ISRE-bla THP-1 reporter cells. In kind it is cell-based. The essentials: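 ISRE-bla THP-1 cells at 5×10^4/well in RPMI with 10% dialyzed FBS, 0.1 mM non-essential amino acids, 1 mM pyruvate and pen/strep. Test compound (1 mM DMSO stock) was diluted in IFN-α medium, giving final 5 μM compound ([…]) and final 100 U/mL IFN-α. Incubation 16 h, then CCF4-AM FRET substrate 3 h at RT in the dark. Excitation 405 nm; background-subtracted 465/535 nm emission ratio. Two-point normalized: reference sulfonamide + IFN-α = 200%, IFN-α alone = 100%; mean ± SEM.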

The test system of data set [3] is C57BL/6 (wild-type, WT) mice. In kind it is in vivo. The settings on record: for systemic toxicity, as indicated by behavior change or weight loss (in words): mice co-immunized with MPLA, ovalbumin and compound; for OVA-specific IgG antibody titers versus MPLA alone (in words): mice, n=8 per group, intramuscular, ovalbumin 20 μg/animal + MPLA + compound, days 0 and 21. Summed up:
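Female/male not stated; C57BL/6 wild-type mice aged 7–9 weeks, 8 per group. Test compound mixed with ovalbumin (20 μg/animal) and MPLA and injected into the gastrocnemius muscle on days 0 and 21. Mice then bled, and serum OVA-specific IgG titres measured by ELISA. Data given as mean ± SEM.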

Data set [4] deals with NF-κB. The following applies: compound alone, without LPS; cited from earlier work.
The test system of data set [5] is ISRE. The settings on record: compound alone, without IFN-α; cited from earlier work.
Data set [6] in a line: Stability of compound in DMSO stock and in assay media. Type of data set: physicochemical.

`CCOc1ccc(S(=O)(=O)Nc2cc(OC)c(Cl)cc2OC)cc1` [Compound 1, N-(4-chloro-2,5-dimethoxyphenyl)-4-ethoxybenzenesulfonamide]: the “mean SEAP response in NF-κB assay” value in the data set on NF-κB [1] was determined as 3.44 ± 0.08 µg/mL. In addition, in the data set with ISRE [2] (compound 1 + IFN-α, raw value used for normalization, mean ± SEM), the “mean emission ratio in ISRE assay” value came out at 1.88 ± 0.04 µg/mL. In addition, in data set [3], the “systemic toxicity, as indicated by behavior change or weight loss (in words)” value is reported as “without demonstrable systemic toxicity” and the “OVA-specific IgG antibody titers versus MPLA alone (in words)” value is given as “statistically significant increases”. Also, the “NF-κB activity when tested alone (in words)” value in the data set with NF-κB [4] is “did not possess any NF-κB or ISRE activity”. In the data set on ISRE [5], the “ISRE activity when tested alone (in words)” value is “did not possess any NF-κB or ISRE activity”.
Regarding `CCOc1ccc(S(=O)(=O)N(C)c2cc(OC)c(Cl)cc2OC)cc1` [Compound 33, N-(4-chloro-2,5-dimethoxyphenyl)-4-ethoxy-N-methylbenzenesulfonamide], in data set [3], the “systemic toxicity, as indicated by behavior change or weight loss (in words)” value is “without demonstrable systemic toxicity” and the “OVA-specific IgG antibody titers versus MPLA alone (in words)” value was “statistically significant increases”.
In the case of `CCOc1ccc(S(=O)(=O)N(C(C)=O)c2cc(OC)c(Cl)cc2OC)cc1` [Compound 48, N-(4-chloro-2,5-dimethoxyphenyl)-N-((4-ethoxyphenyl)sulfonyl)acetamide], in the data set on ISRE [2] (compound 5 μM + IFN-α, compared with compound 1), the “ISRE activity (in words)” value is listed as “active”. Further, in data set [6], the “stability of stock in DMSO (in words)” value is given as “stable”.
